Data published in ChEMBL document CHEMBL1126070, “Bisquinolines. 1. N,N-bis(7-chloroquinolin-4-yl)alkanediamines with potential against chloroquine-resistant malaria” (J Med Chem, 1992).

What was measured:
[1] = Resistance index was measured as the ratio of IC50 of Plasmodium falciparum W-2 clone / IC50 of P. falciparum D-6 clone; assay type: functional
Outline: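 P. falciparum clones D-6 (mefloquine-resistant) and W-2 (CQ-, pyrimethamine-, sulfadoxine- and quinine-resistant) were tested in parallel. Compounds were dissolved in DMSO and serially diluted in culture medium. Infected erythrocytes at 0.25–0.5% parasitemia were added to a final 1.5% hematocrit. IC50 for each clone came from inhibition of tritiated hypoxanthine uptake, and the index is IC50(W-2)/IC50(D-6).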

Plasmodium falciparum [2] = assay: In vitro activity against Plasmodium falciparum W-2; assay type: functional, organism-based
Outline: (§1)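 Test compounds dissolved in DMSO and serially diluted in culture medium. Erythrocytes at 0.25 to 0.5% parasitemia added in 96-well microdilution plates to a final hematocrit of 1.5%. Activity indexed by inhibition of [3H]hypoxanthine uptake. IC50 derived from this uptake.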

Plasmodium berghei [3] = assay: In vivo antimalarial activity against Plasmodium berghei infected mice (Mus musculus) at 40 mg/kg; assay type: functional
Plasmodium falciparum [4] = assay: In vitro activity against Plasmodium falciparum D6; assay type: functional, organism-based; outline: as §1
Plasmodium berghei [5] = assay: In vivo antimalarial activity against Plasmodium berghei infected mice (Mus musculus) at 160 mg/kg; assay type: functional
Plasmodium berghei [6] = assay: In vivo antimalarial activity against Plasmodium berghei infected mice (Mus musculus) at 320 mg/kg
Plasmodium berghei [7] = assay: In vivo antimalarial activity against Plasmodium berghei infected mice (Mus musculus) at 640 mg/kg; assay type: functional
Plasmodium berghei [8] = assay: In vivo antimalarial activity against Plasmodium berghei infected mice (Mus musculus) at 640 mg/kg; C-1; assay type: functional, organism-based; design: dose 640 mg/kg
Plasmodium berghei [9] = assay: In vivo antimalarial activity against Plasmodium berghei infected mice (Mus musculus) at 640 mg/kg; Skin lesions at injection site; assay type: functional, organism-based; design: dose 640 mg/kg; details: Skin of body
Outline: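 P. berghei (KBG 173) infected male mice, 5 per dose, given a single subcutaneous dose 3 days post-infection. Injection sites examined for skin lesions.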

SMILES	Resistance index [1]	IC50 (Plasmodium falciparum [2]) [nM]	T-C (Plasmodium berghei [3]) [days]	IC50 (Plasmodium falciparum [4]) [nM]	T-C (Plasmodium berghei [5]) [days]	T-C (Plasmodium berghei [6]) [days]	T-C (Plasmodium berghei [7]) [days]	T-C (Plasmodium berghei [8])	T-C (Plasmodium berghei [9])
Clc1ccc2c(NC3CCCCC3Nc3ccnc4cc(Cl)ccc34)ccnc2c1 (configuration not stated)	1.4	1.4	8.5	1	>60	>60	–	–	–
Clc1ccc2c(NCCNc3ccnc4cc(Cl)ccc34)ccnc2c1	1.6	27	0	17	0.4	–	1.4	–	–
Clc1ccc2c(NCCCCCCCCNc3ccnc4cc(Cl)ccc34)ccnc2c1	0.6	3.1	-0.2	5.6	1	–	–	Curative-1	–
CC(CCCNc1ccnc2cc(Cl)ccc12)CNc1ccnc2cc(Cl)ccc12 (configuration not stated)	1.1	3	1.2	2.7	3.6	–	>60	–	–
Clc1ccc2c(NCCCCCNc3ccnc4cc(Cl)ccc34)ccnc2c1	1.5	3.8	1	2.5	5.1	–	>60	–	–
CCN(CC)CCCC(C)Nc1ccnc2cc(Cl)ccc12 (configuration not stated) [CHLOROQUINE]	–	–	–	–	>60	–	>60	–	–
Clc1ccc2c(NCCCNc3ccnc4cc(Cl)ccc34)ccnc2c1	5.5	83	0.2	15	0.4	–	1.2	–	–
CC(CNc1ccnc2cc(Cl)ccc12)Nc1ccnc2cc(Cl)ccc12 (configuration not stated)	1.1	3.9	3.4	3.5	5.7	–	>60	–	–
Clc1ccc2c(NCCCCCCCCCCCCNc3ccnc4cc(Cl)ccc34)ccnc2c1	0.5	31	0	60	-0.2	–	0	–	–
Clc1ccc2c(NCCCCNc3ccnc4cc(Cl)ccc34)ccnc2c1	0.2	81	0.5	390	2.3	–	5.6	–	–
Clc1ccc2c(NCCCCCCNc3ccnc4cc(Cl)ccc34)ccnc2c1	1.1	23	0.4	21	3.9	–	>60	–	–
Clc1ccc2c(N3CCN(CCCN4CCN(c5ccnc6cc(Cl)ccc56)CC4)CC3)ccnc2c1 [PIPERAQUINE]	1.9	16	–	8.3	–	–	–	–	–
Clc1ccc2c(NCCCCCCCCCNc3ccnc4cc(Cl)ccc34)ccnc2c1	0.8	2.3	3.1	3	7.4	–	–	–	Lesions 15A
Clc1ccc2c(NCCCCCCCNc3ccnc4cc(Cl)ccc34)ccnc2c1	2.3	4.3	2.6	1.9	7.2	–	–	–	–
Clc1ccc2c(NCCCCCCCCCCNc3ccnc4cc(Cl)ccc34)ccnc2c1	0.6	3.4	0.2	5.7	0.2	–	0.6	–	–
